# Test results published in ChEMBL document CHEMBL3352402, “Pharmacological evaluation and docking studies of α,β-unsaturated carbonyl based synthetic compounds as inhibitors of secretory phospholipase A₂, cyclooxygenases, lipoxygenase and proinflammatory cytokines” (Bioorg Med Chem, 2014).
# Activity calls are given as the source filed them. The rule behind the calls is not given here.
# How the values were obtained:
# [1] = Inhibition of sPLA2-V (unknown origin) using substrate 1,2-bis(heptanoylthio)-glycerophosphocholine by Ellman's method based photometric assay; design: species or system Homo sapiens
# [2] = target: T1, Prostaglandin G/H synthase 2 (Homo sapiens, UniProt P35354); test: Inhibition of human recombinant COX2 using arachidonic acid substrate assessed as PGE2 production ELISA method after 2 mins
# T1 sequence (P35354 whole entry): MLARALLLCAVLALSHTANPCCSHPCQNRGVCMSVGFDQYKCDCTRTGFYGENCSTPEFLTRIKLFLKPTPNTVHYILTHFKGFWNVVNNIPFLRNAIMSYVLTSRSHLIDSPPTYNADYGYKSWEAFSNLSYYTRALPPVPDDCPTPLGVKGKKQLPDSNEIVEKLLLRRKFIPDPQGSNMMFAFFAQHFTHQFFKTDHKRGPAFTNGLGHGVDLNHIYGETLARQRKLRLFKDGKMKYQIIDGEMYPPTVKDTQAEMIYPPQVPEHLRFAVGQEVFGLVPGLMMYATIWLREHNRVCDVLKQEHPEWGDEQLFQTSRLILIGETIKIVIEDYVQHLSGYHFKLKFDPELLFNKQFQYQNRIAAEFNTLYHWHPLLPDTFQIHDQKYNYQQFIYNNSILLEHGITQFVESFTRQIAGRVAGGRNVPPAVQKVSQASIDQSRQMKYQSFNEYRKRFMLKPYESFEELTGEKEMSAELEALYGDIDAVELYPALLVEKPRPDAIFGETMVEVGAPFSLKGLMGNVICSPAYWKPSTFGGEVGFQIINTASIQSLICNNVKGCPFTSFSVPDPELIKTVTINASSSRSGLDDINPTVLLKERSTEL
# [3] = tested on: RAW264.7; test: Inhibition of TNFalpha expression in mouse RAW264.7 cells at 10 uM per-treated with compound for 2 hrs before LPS challenge for 22 hrs by ELISA method; assay type: functional
# [4] = target: T2, Prostaglandin G/H synthase 1 (Ovis aries, UniProt P05979); test: Inhibition of ovine COX1 using arachidonic acid substrate assessed as PGE2 production ELISA method after 2 mins
# T2 sequence (P05979 whole entry): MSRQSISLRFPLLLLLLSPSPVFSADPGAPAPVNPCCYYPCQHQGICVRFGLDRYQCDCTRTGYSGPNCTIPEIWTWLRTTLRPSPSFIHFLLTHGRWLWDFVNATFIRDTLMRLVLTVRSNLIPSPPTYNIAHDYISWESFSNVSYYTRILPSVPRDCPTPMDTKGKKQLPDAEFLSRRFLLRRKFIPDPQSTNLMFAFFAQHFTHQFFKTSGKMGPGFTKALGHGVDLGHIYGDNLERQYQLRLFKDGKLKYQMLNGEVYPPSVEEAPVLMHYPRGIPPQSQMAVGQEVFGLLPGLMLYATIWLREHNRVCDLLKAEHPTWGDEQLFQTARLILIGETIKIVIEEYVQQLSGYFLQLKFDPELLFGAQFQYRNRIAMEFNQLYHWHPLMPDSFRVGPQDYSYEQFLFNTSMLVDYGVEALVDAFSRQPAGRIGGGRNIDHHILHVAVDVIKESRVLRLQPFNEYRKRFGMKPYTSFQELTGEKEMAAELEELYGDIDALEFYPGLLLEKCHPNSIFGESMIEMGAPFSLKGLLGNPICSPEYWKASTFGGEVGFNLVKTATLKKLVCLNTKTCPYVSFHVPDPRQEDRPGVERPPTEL
# [5] = target: Lipoxygenase (Glycine max, UniProt Q39829); test: (§1) Inhibition of soybean lipoxygenase after 5 mins by colorimetric assay
# In short: (§2)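 Purified soybean lipoxygenase resuspended in 0.1 M Tris-HCl, pH 7. Enzyme plus test sample was started with substrate (dissolved in KOH, diluted to 1 mM) at room temperature for 5 min. Chromogen was added for 5 min to stop the reaction, then absorbance read at 490 nm. Activity is relative to enzyme plus substrate alone.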
# [6] = tested on: RAW264.7; test: Inhibition of IL6 release in mouse RAW264.7 cells at 10 uM per-treated with compound for 2 hrs before LPS challenge for 22 hrs by ELISA method; assay type: functional
# In short: (§3)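 RAW 264.7 macrophages grown in DMEM with 10% heat-inactivated FBS and 1% Pen Strep, 37°C, 5% CO2. Pretreated 2 h with compound (10 µM) or vehicle, then LPS (0.5 µg/ml, in PBS) 22 h. Medium was centrifuged and cytokine measured by mouse ELISA. Levels were normalized to total protein of the cell pellet and expressed as percent of LPS control. Triplicates, mean ± SEM.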
# [7] = tested on: RAW264.7; test: Immunostimulatory activity in mouse RAW264.7 cells assessed as stimulation of IL6 release at 10 uM per-treated with compound for 2 hrs before LPS challenge for 22 hrs by ELISA method; assay type: functional, cell-based; in short: as §3
# [8] = target: Lipoxygenase (Glycine max) (UniProt Q39829); test: Inhibition of soybean lipoxygenase at 40 ug/mL after 5 mins by colorimetric assay
# [9] = target: Lipoxygenase (Glycine max) (UniProt Q39829); test: as §1; in short: as §2
# [10] = tested on: RAW264.7; test: Immunostimulatory activity in mouse RAW264.7 cells assessed as stimulation of TNFalpha expression at 10 uM per-treated with compound for 2 hrs before LPS challenge for 22 hrs by ELISA method; assay type: functional, cell-based; in short: as §3
SMILES,IC50 [1] [µM],IC50 [2] [µM],inhibition at 10 µM [3] [%],IC50 [4] [µM],IC50 [5] [µM],inhibition at 10 µM [6] [%],Activity [7],inhibition [8] [%],inhibition [9],Activity [10]
CN(C)c1ccc(/C=C2\CNC/C(=C\c3ccc(N(C)C)cc3[N+](=O)[O-])C2=O)c([N+](=O)[O-])c1,4.19,7.88,73,0.67,39.5,76,,,,
O=C(/C=C/c1ccc(N2CCCC2)cc1)/C=C/c1ccc(N2CCCC2)cc1,29.3,69.8,,49.3,,,,,,
CN(C)c1ccc(/C=C2/CCC/C(=C\c3ccc(N(C)C)cc3[N+](=O)[O-])C2=O)c([N+](=O)[O-])c1,11.2,> 100,,0.42,29.3,,,,,
CN(C)c1ccc(/C=C2\CC/C(=C\c3ccc(N(C)C)cc3[N+](=O)[O-])C2=O)c([N+](=O)[O-])c1,38.4,> 100,,,,,,,,
CN1C/C(=C\c2ccc(N(C)C)cc2[N+](=O)[O-])C(=O)/C(=C/c2ccc(N(C)C)cc2[N+](=O)[O-])C1,2.19,9.12,91,1.22,38.3,91,,,,
O=C(/C=C/c1ccc(N2CCCC2)cc1)C1CCc2ccccc2C1=O (stereo unspecified),44.1,61.2,,,,,Active,,,
O=C1/C(=C/c2ccc(N3CCCC3)cc2)CN(Cc2ccccc2)C/C1=C\c1ccc(N2CCCC2)cc1,19.2,57.2,,51.3,,,,,,
CCOC(OCC)c1ccc(/C=C/C(=O)C2CCc3ccccc3C2=O)cc1 (stereo unspecified),27.7,13.3,,1.12,52.2,,,69.5,69.5%,
COc1cc(/C=C/C(=O)CC(=O)/C=C/c2ccc(O)c(OC)c2)ccc1O [CURCUMIN],10.1,,,29.7,59.5,,,68.3,Dose-dependent effect,
CCOC(OCC)c1ccc(/C=C/C(=O)/C=C/c2ccc(C(OCC)OCC)cc2)cc1,19.2,31.5,,3.22,210,76,,,,
CN(C)c1ccc(/C=C2\CCc3ccccc3C2=O)c([N+](=O)[O-])c1,37.6,28,,21.5,,,Active,,,
CC(Cc1ccc(O)c(O)c1)C(C)Cc1ccc(O)c(O)c1 (stereo unspecified) [NORDIHYDROGUAIARETIC ACID],,,,,9.23,,,,,
CCOC(OCC)c1ccc(/C=C2\CNC/C(=C\c3ccc(C(OCC)OCC)cc3)C2=O)cc1,7.14,27.7,91,,88.4,91,,,,
CN(C)c1ccc(/C=C2\CN(Cc3ccccc3)C/C(=C\c3ccc(N(C)C)cc3[N+](=O)[O-])C2=O)c([N+](=O)[O-])c1,15.2,19.2,,14.6,211,,,,,
CN(C)c1ccc(/C=C2\Cc3ccccc3C2=O)c([N+](=O)[O-])c1,28,14.8,,9.91,,,,,,
CCOC(OCC)c1ccc(/C=C2\CN(C)C/C(=C\c3ccc(C(OCC)OCC)cc3)C2=O)cc1,4.21,38.2,73,,65.6,76,,67.6,,
CCOC(OCC)c1ccc(/C=C2\CN(Cc3ccccc3)C/C(=C\c3ccc(C(OCC)OCC)cc3)C2=O)cc1,17.8,> 100,,3.17,,,,,,

SMILES,IC50 [1] [µM],IC50 [2] [µM],inhibition at 10 µM [3] [%],IC50 [4] [µM],IC50 [5] [µM],inhibition at 10 µM [6] [%],Activity [7],inhibition [8] [%],inhibition [9],Activity [10]
CCOC(OCC)c1ccc(/C=C2\COC/C(=C\c3ccc(C(OCC)OCC)cc3)C2=O)cc1,8.76,11.2,73,,91,,,,,
O=C1/C(=C/c2ccc(N3CCCC3)cc2)COC/C1=C\c1ccc(N2CCCC2)cc1,15.2,> 100,,39.4,,,,,,
CCOC(OCC)c1ccc(/C=C2\CCc3ccccc3C2=O)cc1,58.2,> 100,,,,,,,,Active
O=C1/C(=C/c2ccc(N3CCCC3)cc2)CCc2ccccc21,54.2,> 100,,33.5,,,,,,
O=C1/C(=C/c2ccc(N3CCCC3)cc2)CC/C1=C\c1ccc(N2CCCC2)cc1,55.7,46.2,,37.8,,,,,,Active
CCOC(OCC)c1ccc(/C=C2\CCC/C(=C\c3ccc(C(OCC)OCC)cc3)C2=O)cc1,12.6,17.4,,,83.1,,,,,
CN1C/C(=C\c2ccc(N3CCCC3)cc2)C(=O)/C(=C/c2ccc(N3CCCC3)cc2)C1,11.2,> 100,,69.2,,,,,,
O=C1/C(=C/c2ccc(N3CCCC3)cc2)Cc2ccccc21,67.3,54.6,,,,,Active,,,Active
O=C1/C(=C/c2ccc(N3CCCC3)cc2)CNC/C1=C\c1ccc(N2CCCC2)cc1,12.1,> 100,,,,,,,,
CN(C)c1ccc(/C=C2\COC/C(=C\c3ccc(N(C)C)cc3[N+](=O)[O-])C2=O)c([N+](=O)[O-])c1,7.79,18.6,73,0.72,44.7,76,,,,
O=C1/C(=C/c2ccc(N3CCCC3)cc2)CCC/C1=C\c1ccc(N2CCCC2)cc1,28.3,54.3,,33.5,,,,,,
C[C@@H]1C[C@H]2[C@@H]3CCC4=CC(=O)C=C[C@]4(C)[C@@]3(F)[C@@H](O)C[C@]2(C)[C@@]1(O)C(=O)CO [DEXAMETHASONE],0.61,,,,,,,,,
CCOC(OCC)c1ccc(/C=C2\Cc3ccccc3C2=O)cc1,37.3,19.3,,2.22,,,,,,
CCOC(OCC)c1ccc(/C=C2\CC/C(=C\c3ccc(C(OCC)OCC)cc3)C2=O)cc1,,14.8,,,,,,,,
CN(C)c1ccc(/C=C/C(=O)/C=C/c2ccc(N(C)C)cc2[N+](=O)[O-])c([N+](=O)[O-])c1,18.2,15,,3.96,103,76,,,,
CN(C)c1ccc(/C=C/C(=O)C2CCc3ccccc3C2=O)c([N+](=O)[O-])c1 (stereo unspecified),22.2,37.7,,29.3,157,,,,,
